The source of these data is ChEMBL document CHEMBL1124444, “Hydroxyacetophenone-derived antagonists of the peptidoleukotrienes” (1989).

Broadly, the inhibition is the drop in the measured response relative to a control, in per cent.

Active and inactive are the calls of the source. The calls are words filed in the database; no cut-off is given here.

The species entered for experiment [1] is Cavia porcellus. Nature of the experiment: Percent inhibition of the leukotriene E4 -induced contraction of guinea pig tracheal spirals at 10 uM concentration. It counts as functional. The following applies: Trachea. In short, it runs like this:
(§1)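 Guinea pig tracheal spirals were split into paired sections in 10 mL baths of modified Krebs at 37 °C, gassed with 95% O₂/5% CO₂, under 2 g resting tension. After 60 min equilibration (washes every 15 min), reproducible contractions to 8 nM LTD₄ or 8 nM LTE₄ were obtained. Compound was added for 10 min, then agonist challenge repeated; percent inhibition is relative to the vehicle-treated paired section.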

For experiment [2], the species on record is Cavia porcellus. Description: Percent inhibition of the leukotriene E4 -induced contraction of guinea pig tracheal spirals at 1 uM concentration. Format: functional. The conditions noted are these: Trachea. Put shortly: as §1
Experiment [3] is filed under the species Cavia porcellus. Nature of the experiment: Percent inhibition of the leukotriene D4 (LTD4)-induced contraction of guinea pig tracheal spirals at 10 uM concentration. Format: functional. The conditions noted are these: Trachea. In short, it runs like this:
as §1

The species named for experiment [4] is Cavia porcellus. Nature of the experiment: Percent inhibition of the leukotriene E4 (LTE4)-induced contraction of guinea pig tracheal spirals at 1 uM concentration. The following applies: Trachea. Format: functional. Put shortly: as §1
For experiment [5], the species on record is Cavia porcellus. Nature of the experiment: Percent inhibition of the leukotriene D4 (LTD4)-induced contraction of guinea pig tracheal spirals at 10 uM concentration; NS means data was not statistically significant. Format: functional. The following applies: Trachea. In short, it runs like this: as §1
For experiment [6], the species on record is Cavia porcellus. Description: Percent inhibition of the leukotriene E4 (LTE4)-induced contraction of guinea pig tracheal spirals at 1 uM concentration; NS means data was not statistically significant. The following applies: Trachea.
Experiment [7] is filed under the species Cavia porcellus. Nature of the experiment: Percent inhibition of the leukotriene E4 (LTE4)-induced contraction of guinea pig tracheal spirals at 3.3 uM concentration. The conditions noted are these: Trachea.
Experiment [8] is filed under the species Cavia porcellus. Description: Percent inhibition of the leukotriene E4 (LTE4)-induced contraction of guinea pig tracheal spirals at 1 uM concentration. The following applies: Trachea.
The test system of experiment [9] is Cavia porcellus. Description: Compound (50 mg/kg, intraperitoneally) was tested in spontaneously breathing, conscious guinea pigs challenged with aerosolized LTD4 (60-min pretreatment). It counts as functional.
Experiment [10] is filed under the species Cavia porcellus. Nature of the experiment: Percent inhibition of the leukotriene E4 (LTE4)-induced contraction of guinea pig tracheal spirals at 0.33 uM concentration. The conditions noted are these: Trachea.
For experiment [11], the target named is T1, Cysteinyl leukotriene receptor 1 (Cavia porcellus) (UniProt Q2NNR5).
T1 sequence (whole entry): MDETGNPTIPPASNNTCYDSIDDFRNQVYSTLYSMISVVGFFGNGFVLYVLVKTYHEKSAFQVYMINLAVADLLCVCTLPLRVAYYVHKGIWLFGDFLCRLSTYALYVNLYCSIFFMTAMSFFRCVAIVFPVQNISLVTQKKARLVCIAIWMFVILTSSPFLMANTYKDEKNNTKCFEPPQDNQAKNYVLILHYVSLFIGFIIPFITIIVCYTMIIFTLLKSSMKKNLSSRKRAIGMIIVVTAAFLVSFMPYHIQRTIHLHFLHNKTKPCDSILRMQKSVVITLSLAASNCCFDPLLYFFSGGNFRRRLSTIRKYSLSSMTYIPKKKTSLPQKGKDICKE
Description: Dissociation constant (KB) […] was evaluated in vitro in isolated guinea pig tracheal strips.

The species entered for experiment [12] is Cavia porcellus. Description: Percent inhibition of the leukotriene D4 (LTD4)-induced contraction of guinea pig tracheal spirals at 50 uM concentration; NS means data was not statistically significant. Format: functional. The conditions noted are these: Trachea. Put shortly: as §1
The species named for experiment [13] is Cavia porcellus. Description: Percent inhibition of the leukotriene E4 (LTE4)-induced contraction of guinea pig tracheal spirals at 10 uM concentration; NS means data was not statistically significant. Format: functional. The conditions noted are these: Trachea. In short, it runs like this:
as §1

The species entered for experiment [14] is Cavia porcellus. Nature of the experiment: Percent inhibition of the leukotriene E4 (LTE4)-induced contraction of guinea pig tracheal spirals at 5 uM concentration. It counts as functional. The following applies: Trachea. Put shortly:
as §1

The species entered for experiment [15] is Cavia porcellus. Nature of the experiment: Percent inhibition of the leukotriene E4 ([…])-induced contraction of guinea pig tracheal spirals at 1 uM concentration; NS means data was not statistically significant. Format: functional. The following applies: Trachea. Put shortly: as §1
The species named for experiment [16] is Cavia porcellus. Nature of the experiment: Percent inhibition of the leukotriene E4 (LTE4)-induced contraction of guinea pig tracheal spirals at 10 uM concentration. It counts as functional. The following applies: Trachea. Put shortly: as §1
The species entered for experiment [17] is Cavia porcellus. Nature of the experiment: Percent inhibition of the leukotriene E4 (LTE4)-induced contraction of guinea pig tracheal spirals at 50 uM concentration; NS means data was not statistically significant. Format: functional. The following applies: Trachea. Put shortly:
as §1

For experiment [18], the species on record is Cavia porcellus. Description: Percent inhibition of the leukotriene D4 (LTD4)-induced contraction of guinea pig tracheal spirals at 1 uM concentration. It counts as functional. The conditions noted are these: Trachea. In short, it runs like this:
as §1

For experiment [19], the species on record is Cavia porcellus. Description: Inhibition of the leukotriene D4 (LTD4)-induced contraction of guinea pig tracheal spirals at 10 uM concentration. The conditions noted are these: Trachea. It counts as functional. Put shortly: as §1
The species entered for experiment [20] is Cavia porcellus. Description: Percent inhibition of the leukotriene D4 (LTD4)-induced contraction of guinea pig tracheal spirals at 4 uM concentration; NS means data was not statistically significant. It counts as functional. The conditions noted are these: Trachea. In short, it runs like this:
as §1

The species named for experiment [21] is Cavia porcellus. Description: Percent inhibition of the leukotriene D4 (LTD4)-induced contraction of guinea pig tracheal spirals at 5 uM concentration. It counts as functional. The conditions noted are these: Trachea. Put shortly:
as §1

Experiment [22] is filed under the species Cavia porcellus. Nature of the experiment: Percent inhibition of the leukotriene D4-induced contraction of guinea pig tracheal spirals at 4 uM concentration. It counts as functional. The conditions noted are these: Trachea. Put shortly:
as §1

Experiment [23] deals with Cavia porcellus. Description: Compound (50 mg/kg, intraperitoneally) was tested in spontaneously breathing, conscious guinea pigs challenged with aerosolized LTD4 (30-min pretreatment). Format: functional.
Experiment [24] has as its system Cavia porcellus. Description: Compound (50 mg/kg, intraperitoneally) was tested in spontaneously breathing, conscious guinea pigs challenged with aerosolized LTD4 (60-min pretreatment); NS means data were not statistically significant. It counts as functional, organism-based.
The species named for experiment [25] is Cavia porcellus. Nature of the experiment: Percent inhibition of the leukotriene E4 (LTE4)-induced contraction of guinea pig tracheal spirals at 10 uM concentration; NS means data was not statistically significant. The following applies: Trachea. It counts as functional. Put shortly: as §1
The species named for experiment [26] is Cavia porcellus. Description: Percent inhibition of the leukotriene D4 (LTD4)-induced contraction of guinea pig tracheal spirals at 10 uM concentration; NS meana data was not statistically significant. It counts as functional. The conditions noted are these: Trachea. Put shortly:
as §1

Experiment [27] is filed under the species Cavia porcellus. Description: Percent inhibition of the leukotriene D4 (LTD4)-induced contraction of guinea pig tracheal spirals at 4 uM concentration; NS means data was not statistically significant. Format: functional. The following applies: Trachea. In short, it runs like this:
as §1

The compound `COc1cc(C(=O)O)ccc1COc1ccc(C(C)=O)c(O)c1Cc1ccccc1` registered an inhibition at 10 µM in the experiment filed under Cavia porcellus [1] of 100%. This compound also returned an inhibition at 1 µM in the experiment filed under Cavia porcellus [2] of 39%.

In the experiment listed under Cavia porcellus [3], `CCCc1c(OCc2ccc(C(=O)O)cc2OC)ccc(C=O)c1O` gave an inhibition at 10 µM of 54%.

Regarding `COc1cc(C(=O)O)ccc1COc1ccc(C(C)=O)c(O)c1CC(C)C`, the inhibition at 1 µM in the experiment filed under Cavia porcellus [4] worked out at 22%.

On to `COc1cc(C(=O)O)ccc1COc1ccc2c(C)cc(=O)oc2c1`, for which the inhibition result in the experiment listed under Cavia porcellus [5] was “Not statistically significant”.

Take `CCCc1c(OCc2ccc(-c3nn[nH]n3)cc2OC)ccc(C(C)=O)c1O`: in the experiment listed under Cavia porcellus [6], the inhibition entry is “Not statistically significant”. In the experiment filed under Cavia porcellus [7], this compound showed an inhibition at 3.3 µM of 45%.

In the case of `CCCc1c(OCc2ccc(C(=O)Nc3nn[nH]n3)cc2OC)ccc(C(C)=O)c1O`, the inhibition at 3.3 µM in the experiment filed under Cavia porcellus [7] was 43%.

`CCCc1c(OCc2cccc(NC(=O)c3ccccc3C(=O)O)c2)ccc(C(C)=O)c1O`: the inhibition at 1 µM in the experiment listed under Cavia porcellus [8] amounted to 94%. Besides, the Protection in the experiment on Cavia porcellus [9] is reported as 9%. Testing at 0.33 µM in the experiment listed under Cavia porcellus [10] gave an inhibition of 45%. Besides, the Kb in experiment [11] is 160 nM.

For the compound `CCCCCCc1c(OCc2ccc(C(=O)O)cc2OC)ccc(C(C)=O)c1O`, the inhibition entry in the experiment filed under Cavia porcellus [12] is “Not statistically significant”.

Consider `CCCc1cc2c(C)cc(=O)oc2cc1OCc1ccc(C(=O)O)cc1OC`, for which, in the experiment listed under Cavia porcellus [13], the inhibition entry is “Not statistically significant”.

`CCCc1c(OCc2ccc(C(=O)O)cc2OC)ccc(C(=O)CC)c1O`: in the experiment filed under Cavia porcellus [14], the inhibition at 5 µM came to 73%. The inhibition entry in the experiment filed under Cavia porcellus [15] is “Not statistically significant”. Besides, in the experiment listed under Cavia porcellus [16], the inhibition at 10 µM was 97%.

Consider `CCCc1c(OCc2ccc(C(=O)O)cc2OC)ccc(CCC(=O)O)c1O`, for which, in the experiment filed under Cavia porcellus [17], the inhibition result was “Not statistically significant”.

On to `CCCc1c(OCc2ccc(C(=O)O)c(Br)c2)ccc(C(C)=O)c1O`, for which the Protection with Cavia porcellus [9] was 69%. The compound also returned a Kb in [11] of 170 nM. In the experiment filed under Cavia porcellus [18], this compound gave an inhibition at 1 µM of 30%.

Take `CCCc1c(OCc2ccc(C(=O)O)c(OC)c2)ccc(C(C)=O)c1O`: in the experiment filed under Cavia porcellus [19], the inhibition at 10 µM came to 44%. For the same compound, the inhibition result in the experiment listed under Cavia porcellus [20] is “Not statistically significant”.

Compound `CCC(C)c1c(OCc2ccc(C(=O)O)cc2OC)ccc(C(C)=O)c1O` (configuration not stated) registered an inhibition at 10 µM in the experiment listed under Cavia porcellus [19] of 100%. In addition, the inhibition at 5 µM in the experiment filed under Cavia porcellus [21] turned out to be 85%.

Turning to `C/C=C(\c1ccccc1)c1c(OCc2ccc(C(=O)O)cc2OC)ccc(C(C)=O)c1O`, at 5 µM the inhibition in the experiment listed under Cavia porcellus [21] was 24%.

`CCCc1c(OCC(O)COc2ccc3c(=O)cc(C(=O)O)oc3c2CCC)ccc(C(C)=O)c1O` (configuration not stated) [FPL-55712] registered an inhibition at 4 µM in the experiment listed under Cavia porcellus [22] of 62%. The Protection in the experiment on Cavia porcellus [23] is recorded as 32%. Besides, the Protection entry in the experiment with Cavia porcellus [24] was “inactive”.

Consider `CCCc1c(OCc2ccc(C(=O)O)cc2OC)ccc(C(=O)Oc2ccccc2)c1O`, for which the inhibition result in the experiment filed under Cavia porcellus [25] is “Not statistically significant”.

Regarding `COc1cc(C(=O)O)ccc1COc1ccc(C(C)=O)c(O)c1`, the inhibition result in the experiment filed under Cavia porcellus [26] was “Not statistically significant”.

The compound `C=C(C)Cc1c(OCc2ccc(C(=O)O)cc2OC)ccc(C(C)=O)c1O` registered an inhibition at 5 µM in the experiment filed under Cavia porcellus [14] of 82%. In the experiment with Cavia porcellus [9], the Protection amounted to 30%. This compound also registered an inhibition at 1 µM in the experiment filed under Cavia porcellus [4] of 35%. In experiment [11], this compound gave a Kb of 1640 nM.

`CCCc1c(OCc2ccc(C(=O)O)cc2OC)ccc(C(C)=O)c1N` returned an inhibition at 10 µM in the experiment filed under Cavia porcellus [19] of 43%. Also, the inhibition entry in the experiment filed under Cavia porcellus [27] was “Not statistically significant”.
